Screening data (PubChem BioAssay)
The list is not random: actives were taken first. Their share in the collection is about 1.1%.
GRK2 inh = blocks RNA aptamer binding to human GRK2; inhibition of aptamer binding, % at 10 µM; actives 0.59% (n = 330,000); bead flow cytometry, FAM-aptamer displacement from GRK2;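 active means inhibition of aptamer binding above 40%, roughly 3 SD of noise, on plates passing a quality check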;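 further: median bead fluorescence of bound FAM aptamer so fluorescent compounds give negative values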
Target sequence (P25098 whole entry, looked up): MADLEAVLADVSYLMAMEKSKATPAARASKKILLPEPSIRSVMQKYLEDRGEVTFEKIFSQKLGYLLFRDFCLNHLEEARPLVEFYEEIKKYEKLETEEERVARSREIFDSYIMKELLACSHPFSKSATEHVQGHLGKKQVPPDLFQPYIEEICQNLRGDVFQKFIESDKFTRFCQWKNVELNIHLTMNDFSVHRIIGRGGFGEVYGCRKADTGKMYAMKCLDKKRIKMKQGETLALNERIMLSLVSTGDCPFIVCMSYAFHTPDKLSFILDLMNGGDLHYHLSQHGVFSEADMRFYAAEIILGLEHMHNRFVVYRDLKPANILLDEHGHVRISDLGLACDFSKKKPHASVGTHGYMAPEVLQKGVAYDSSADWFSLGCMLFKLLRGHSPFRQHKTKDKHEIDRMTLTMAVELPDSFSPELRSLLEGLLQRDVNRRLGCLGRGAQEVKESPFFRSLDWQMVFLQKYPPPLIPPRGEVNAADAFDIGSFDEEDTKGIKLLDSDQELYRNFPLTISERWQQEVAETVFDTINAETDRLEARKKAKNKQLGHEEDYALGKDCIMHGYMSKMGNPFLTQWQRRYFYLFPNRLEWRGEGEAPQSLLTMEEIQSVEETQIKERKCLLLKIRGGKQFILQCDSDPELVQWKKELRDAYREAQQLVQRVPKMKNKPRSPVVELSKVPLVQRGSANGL
aDG glyco up = increases alpha dystroglycan glycosylation; Pro5-aDG cells, alpha-DG glycosylation AlphaScreen (IIH6); 0% Pro5, 100% B10-LARGE cell signal; activation, % at 10 µM; actives 0.22% (n = 360,000); AID 624168;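 active means activation of at least 8% versus controls, or a plate z-score of at least 8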;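 further: Pro5 are CHO cells carrying HIG-tagged alpha-DG that lacks glycosylation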
CaV13 ICDI inh = Disruptors of the CACNA1D IQ motif to Ca2+-dependent inactivation inhibitor domain association, primary screening, Förster resonance energy transfer in intact living …; HEK cells, CFP/YFP FRET ICDI-IQ, plate reader, 10 min; percent FRET-ratio fall versus neutral wells; inhibition, % at 12.3 µM; actives 0.098% (n = 340,000);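 active means mean replicate inhibition of at least 30% and at least 1% of replicates passing that level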;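 further: 0% = median of the neutral control wells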
proCasp7 act = counter-screen: procaspase-7 (human) activation. P55210. activation, % at 8.5 µM. actives 0.093% (n = 330,000). recombinant procaspase-7, Ac-DEVD-pNA absorbance 405 nm; D23A/D198A/D206A triple mutant, cannot self-cleave; scale: DMSO 0, 5 µM enzyme 100;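 active means percent activation above the screen-wide mean plus 3 SD, cut at about 25% in these data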
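System: Procaspase-7 triple mutant (PC-7 D3A); measure: % activation from two-timepoint absorbance difference, scaled to controls; times: 1 h compound preincubation, 2 h substrate cleavage, 25 °C; also added: Ac-DEVD-pNA substrate, 400 µM as added; measured by: Epi-absorbance of released pNA at 405 nm, two timepoints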
procasp3 activ = activates human procaspase-3; recombinant procaspase-3 D3A, Ac-DEVD-pNA absorbance 405 nm; P42574; actives 0.11% (n = 330,000); activation, % at 8.5 µM;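 active means activation above the mean of all tested compounds plus 3 SD, cut at about 21% in these data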;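 further: 0% = DMSO alone and 100% = DMSO wells spiked with extra 5 µM PC-3 D3A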
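Test system: Procaspase-3 D3A mutant; medium: Zinc-free HEPES/NaCl buffer with 0.01% Triton X-100 at pH 7.4; reagent: DEVD-pNA substrate; doses: one concentration, 8.5 µM nominal, 0.8% DMSO; times: 1 h preincubation plus 2 h reaction at 25 °C; signal: Epi-absorbance at 405 nm of released p-nitroaniline, 0 and 120 min; replicates: singlicate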
T cell modulator = T cell immune modulators affecting CD8 T cell-vesicle binding | actives 0.068% (n = 330,000) | 2C CD8+ T cell-vesicle binding, flow cytometry; stronger effect = lower value | AID 2052 | response (vesicle binding), % at 7 µM;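 active means response, share of CD8 T cells binding vesicles, and their 90th percentile fluorescence all below set limits, cut at about 80% in these data, passing the limit was not always enough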;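 further: values below 100% mean blocked vesicle binding to the CD8+ T cells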
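System: murine 2C transgenic CD8+ T lymphocytes; also added: QL9-loaded Drosophila micro-vesicles; times: binding 1.5 h at 37 °C; measured by: flow cytometry, PE anti-B7-1 (FL2) versus Alexa647 anti-CD8 (FL8), PFA-fixed; control set: Peptide-free naked vesicles (low) and QL9 vesicles with 0.7% DMSO vehicle (high)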
GRK2 CP1 = human GRK2 inhibition confirmation, cherry pick 1 | shares compounds with GRK2 inh | bead-bound GRK2, FAM-aptamer displacement, flow cytometry | aptamer displacement, % at 10 µM | actives 4% (n = 2,000) | AID 504451;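 active means aptamer displacement above 40%, near three times the noise of non-fluorescent compounds, on plates passing quality checks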;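 further: negative values mostly reflect intrinsic compound fluorescence rather than true enhancement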
Aptamer quench 1 = quenches fluorescent RNA aptamer, GRK2 hit artifact; fluorescence change (kMESF span), kMESF (test concentration not listed); Fluorescent RNA aptamer beads, quenching, flow cytometry; stronger effect = higher value; shares compounds with GRK2 inh; 110 tested, under 10 active;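 active means compounds whose bead fluorescence drops by more than 37 kMESF across the dose range, marking them as dye quenchers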
Aptamer quench SP = quenches fluorescent RNA aptamer, GRK2 hit artifact; shares compounds with GRK2 inh; fluorescence response (% of DMSO), % at 10 µM; Carboxyfluorescein RNA aptamer on beads, flow cytometry quenching; stronger effect = lower value; 2,000 tested, under 10 active;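 active means compounds that quench the bead-bound fluorescent RNA probe, cutting fluorescence to under half of the solvent control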;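 further: counterscreen run without GRK2 so only probe quenching by compound is measured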
GRK2 confirm 2 = confirmation of human GRK2 inhibitors binding RNA aptamer site | bead-bound GRK2, FAM-aptamer displacement, flow cytometry | inhibition of aptamer binding, % at 10 µM | shares compounds with GRK2 inh | AID 504782 | 360 tested, under 10 active;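 active means inhibition of aptamer binding above 40%, about triple the noise seen with nonglowing compounds, on plates passing quality control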;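 further: negative values mostly come from compounds that fluoresce themselves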
FAM quench SP = counter-screen for GRK2 binding hits: quenchers of fluorescent RNA aptamer; fluorescence response vs DMSO, % at 10 µM; carboxyfluorescein RNA aptamer beads, flow cytometry quenching; stronger effect = lower value; 360 tested, under 10 active; shares compounds with GRK2 inh;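 active means response vs DMSO under 50%, meaning signal dropped by over half, treated as fluorescence quencher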;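 further: labelled aptamer on streptavidin beads without GRK2 as a quench counter-screen; 100% = bead fluorescence of DMSO wells and lower means quenching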
FAM quench PS1 = aptamer fluorescence quenching in GRK2 powder counter-screen; shares compounds with GRK2 inh; Bead-bound FAM RNA aptamer fluorescence quenching, flow cytometry; stronger effect = lower value; fluorescence ratio to DMSO, % at 11.1 µM; 35 tested, under 10 active; AID 588496;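 active means compounds that dim the fluorescent label, raw bead signal shifting by over 33 units between lowest and highest dose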
The depositor's hits bear a star; i = inactive; . = no result given.

SMILES | GRK2 inh | aDG glyco up | CaV13 ICDI inh | proCasp7 act | procasp3 activ | T cell modulator | GRK2 CP1 | Aptamer quench SP | others
O=c1c2ccccc2c(-c2ccccc2)nn1Cc1c(Cl)cccc1Cl | 5 | 0 | -4 | 10 | -3 | 321 | . | .
Cc1cccc(CCNC(=O)CCS(=O)(=O)c2ccc(Br)cc2)c1 | 1 | 0 | -4 | 2 | 9 | 204 | 2 | 104 | FAM quench PS1=101
Cn1c(=O)n(CC(N)=O)c2ccccc21 | 4 | 0 | . | 3 | 5 | 678 | . | .
CC12CCC(C(=O)n3c1nc1ccccc13)C2(C)C (stereo not drawn) | 36 | 0 | . | 11 | -11 | 690 | 0 | 91
COc1ccc(C(=O)Nc2ccccc2NC(=O)c2ccco2)cc1OC | 44* | 0 | -5 | 4 | -3 | 468 | 3 | 97
CCN(CC)S(=O)(=O)c1ccc(C(=O)OC2CCCCC2CN(C)C)cc1 (stereo not drawn) | 70* | 0 | . | 1 | -2 | 407 | -3 | 99
COc1cccc(C(=O)N[C@@H](CC(C)C)C(=O)N2CCC[C@H]2C(=O)NCc2ccccc2)c1 | . | . | -11 | . | . | . | . | .
NC(=O)c1sc2nc3c(cc2c1N)CCCCCC3 | 75* | 0 | -4 | -6 | -16 | 235 | 9 | 96
CCN(CC)CCN(CC)Cc1ccccc1Br | 99* | 0 | -7 | -11 | -12 | . | 2 | 101
COc1ccc(Cl)cc1C(=O)Nc1nnn(C)n1 | 3 | 0 | -5 | 13 | -2 | 443 | . | .
COc1ccc2nc(SCC(=O)Nc3ccc4c(c3)OCCO4)[nH]c2c1 | 75* | 0 | -4 | 6 | 5 | . | 99* | 127 | Aptamer quench 1=-29
Cc1cccc(C)c1NC(=O)CSc1nnc(-c2ccco2)c(-c2ccco2)n1 | 47* | 0 | . | -22 | -24 | 212 | 14 | 100
COc1ccc(/C=C/C(=O)Nc2cccc(S(=O)(=O)NC3=NCCCCC3)c2)c(OC)c1 | 0 | 0 | -2 | 1 | 6 | 302 | . | .
CN1C2=CC=CC=CC2=[N+](C)C12C([N+](=O)[O-])=CC(=[N+]([O-])[O-])C=C2[N+](=O)[O-] (stereo not drawn) | 48* | 0 | -5 | -7 | -5 | 304 | 3 | 100
O=C(CSc1ccccc1)Nc1ccc(-c2nc3ccccc3[nH]2)cc1 | 100* | 0 | -5 | -10 | 1 | 153 | . | . | GRK2 confirm 2=12;FAM quench SP=101
Fc1cccc(Nc2c3c(nc4ccccc24)CCC3)c1 | 0 | 2 | -5 | 4 | 0 | 306 | . | . | GRK2 confirm 2=1;FAM quench SP=100
O=C(O)C1CC(c2ccccc2)=NO1 (stereo not drawn) | 17 | 0 | -5 | -1 | 10 | 379 | . | . | GRK2 confirm 2=-33;FAM quench SP=102
Cc1ccc(CCNC(=O)CCS(=O)(=O)c2ccc(Br)cc2)cc1 | 3 | 0 | -6 | 10 | 6 | 124 | 0 | 100 | Aptamer quench 1=9.3;FAM quench PS1=102
CCc1cc2c(nc1CC)CCCN2Cc1ccc(Br)cc1 | . | . | -11 | . | . | . | . | .
Nc1cc(C(=O)OCC(=O)N2CCOCC2)ccc1Cl | 58* | 0 | -4 | -2 | 9 | 184 | -1 | 99
Cc1ccc(C)c(NC(=O)CCN2C(=O)C3CC=CCC3C2=O)c1 (stereo not drawn) | 68* | 0 | -3 | 6 | 9 | 348 | 1 | 97
COC(=O)[C@]12C[C@H](CC(=O)N3CCCC3)C(=O)N(CCC3=CCCCC3)C1=C[C@H](COCc1ccccc1)O[C@@H]2C | . | . | -9 | . | . | . | . | .
c1csc(-c2nnsc2-c2nc3ccccc3[nH]2)c1 | 1 | 0 | -6 | -3 | 3 | 505 | . | .
Cc1ccc(Nc2c([N+](=O)[O-])cc(C(=O)N3CC(=O)Nc4ccccc43)cc2[N+](=O)[O-])c(C)c1 | 100* | 0 | . | -3 | 0 | 530 | 2 | 99
Cc1cccc(C)c1OCCCCN1CCNCC1 | 42* | 0 | -4 | 3 | 8 | 201 | -5 | 99
SMILES | GRK2 inh | aDG glyco up | CaV13 ICDI inh | proCasp7 act | procasp3 activ | T cell modulator | GRK2 CP1 | Aptamer quench SP | others
Cc1ccc(NC(=O)CN(C)C(=O)c2cccc(S(=O)(=O)NCc3ccccc3)c2)cc1 | 91* | 0 | -6 | 7 | 12 | 776 | -3 | 110
CCCCCn1c(=S)[nH]c2ncccc2c1=O | 2 | 0 | -8 | -7 | -4 | 176 | . | .
CCOc1ccc(NC(=O)Nc2ccc3nsnc3c2)cc1 | 3 | 1 | -5 | -3 | 0 | 133 | . | .
CCC/C=C(\CCC)C(NC(=O)c1ccc(C(=O)OC)cc1)c1ccc(C(=O)OC)cc1 (stereo not drawn) | 0 | . | -5 | 9 | 2 | 922 | . | .
O=C(Cn1cnc([N+](=O)[O-])c1)c1ccc(Cl)cc1 | 2 | 0 | -12 | 4 | 4 | 280 | . | .
Cn1c(=O)c(C(=O)NNC(=O)c2cccc(Cl)c2)c(O)c2ccccc21 | 90* | 0 | -5 | -5 | 3 | 139 | 65* | 142 | Aptamer quench 1=-35
Cc1ccc(NC(=O)CN(C)C(=O)c2cccc(S(=O)(=O)NCc3cccs3)c2)cc1 | 1 | 0 | -5 | 12 | 7 | 678 | . | .
COc1cccc(NC(=S)NNC(=O)CCn2cc([N+](=O)[O-])cn2)c1 | 3 | 0 | 8 | -7 | -5 | 244 | . | .
COc1ccc(N2CCN(C(=O)c3cccc(S(=O)(=O)N4CCc5ccccc54)c3)CC2)cc1 | 5 | 0 | -10 | 6 | 9 | 255 | . | .
CCN(CC)c1ccc(NC(=O)c2cc3c(OC)cccc3[nH]2)cc1 | 12 | 0 | -2 | 3 | -4 | i | 1 | 94
Cc1cccc(N2CC(C(=O)Nc3ccc(N4CCOCC4)cc3)CC2=O)c1C (stereo not drawn) | 0 | 0 | -10 | -11 | 2 | 379 | . | .
CCOC(=O)Cn1c(=NC(=O)C(C)(C)C)sc2cc([N+](=O)[O-])ccc21 | 52* | 0 | -4 | 2 | 5 | 267 | . | . | GRK2 confirm 2=-21;FAM quench SP=102
